Activity calls are given as the source filed them. The rule behind the calls is not given here.

One may read the inhibition as the drop in the measured response relative to a control, in per cent.

One test concerns Rattus norvegicus. The test can be described thus: Antianaphylactic activity in antiovalbumin IgE serum-treated Wistar rat at 2 x 100 mg/kg, po administered 2.5 hrs prior to ovalbumin challenge measured after 45 mins by passive cutaneous anaphylaxis test. The test is classed as functional, organism-based. The arrangement: dose 100 mg/kg. To be noted: in the assay text read “2 hrs and again 30 mins prior to” for “2.5 hrs prior to”. In a few lines:
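Female Wistar rats, shaved and lightly anaesthetized, received an intradermal abdominal injection of diluted rat antiovalbumin IgE serum. After 24 h they were challenged iv with ovalbumin mixed with dye. Compound was given at 2 h and again at 30 min before challenge. Rats were killed 45 min after challenge and the blue area on the inner skin surface was measured.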

Test [1] is described as follows: Antianaphylactic activity in ovalbumin sensitized albino guinea pig chopped lung assessed as inhibition of antigen-induced slow-reacting substance of anaphylaxis release at 10 ug/mL after 15 mins relative to control. The test is classed as functional, Cavia porcellus. In a few lines: (§1)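 Lungs were perfused with Tyrode's, chopped into 0.5-mm cubes and split into 100-mg aliquots. Aliquots were challenged with antigen ± compound and rocked at 37 °C for 15 min. Unchallenged controls gave spontaneous release. Supernatant histamine or SRS-A was bioassayed on guinea pig ileum against standards. Values are % inhibition, mean of four samples.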

Test [2] in a line: Antianaphylactic activity in ovalbumin sensitized albino guinea pig chopped lung assessed as inhibition of antigen-induced histamine release at 10 ug/mL after 15 mins relative to control. It counts as functional, Cavia porcellus. In a few lines: as §1
Test [3] in a line: Antianaphylactic activity in human chopped lung treated with atopic serum isolated from patients allergic to cocksfoot pollen assessed as inhibition of antigen-induced slow-reacting substance of anaphylaxis release at 10 ug/mL after 15 mins relative to control. It counts as functional. To be noted: 0.25 h. The method in brief:
(§2)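 Surgical human lung (bronchial carcinoma resections) was washed in Hank's, chopped into 0.5-mm cubes and incubated for 18 h at 18 °C with atopic serum from cocksfoot pollen-allergic patients. Tissue was washed, equilibrated in Tyrode's at 37 °C and challenged with saline pollen extract ± compound for 15 min. Histamine or SRS-A in the supernatant was bioassayed on guinea pig ileum. Values are % inhibition, mean of four samples.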

Test [4] is described as follows: Antianaphylactic activity in human chopped lung treated with atopic serum isolated from patients allergic to cocksfoot pollen assessed as inhibition of antigen-induced histamine release at 10 ug/mL after 15 mins relative to control. It counts as functional. Particulars: 0.25 h. The method in brief: as §2

For the compound `CCCCN(C(=O)C1CCC1)c1nc(C)c(C)o1`, the outcome in the test with Rattus norvegicus was inactive. Also, the “inhibition (INH)” value in test [1] was 10%; in test [2] it was 0%.
Taken in the same sequence, the figures for `CCCCN(C(=O)C(C)C)c1ncc(C)o1` were “inactive”, 52% and 31%.
As for `CCC(=O)N(c1nc(C)co1)C(C)C`, the outcome in the test on Rattus norvegicus was inactive. In test [1], the “inhibition (INH)” value was found to be 17%. The inhibition at 10 µg/mL in test [3] and in test [4] was 0% throughout.
Consider `CCCCC(=O)N(CCCC)c1nc(C)co1`, for which, in the test on Rattus norvegicus, the result was inactive. Also, the “inhibition (INH)” value is 49% in test [1] and 21% in test [2].
For the compound `CCCCC(=O)N(c1nc(C)co1)C(C)C`, the outcome in the test with Rattus norvegicus was inactive. Besides, the “inhibition (INH)” value in test [1] and in test [2] was 0% in each case. The inhibition at 10 µg/mL in test [3] and in test [4] was 0% in each case.
In the case of `CCCCCN(C(=O)C(C)C)c1nc(C)co1`, in the test on Rattus norvegicus, the outcome was inactive. The results for the “inhibition (INH)” value in test [1] and in test [2] were 66% and 28%, respectively. Further, the inhibition at 10 µg/mL came out at 47% in test [3] and 14% in test [4].
`CCCCN(C(=O)C(C)C)c1nc(-c2ccc(Cl)cc2)co1`: the outcome with Rattus norvegicus was inactive. For the same compound, the “inhibition (INH)” value was 37% in test [1] and 44% in test [2].
Regarding `CCCCN(C(=O)C(C)C)c1nc(-c2ccccc2)co1`, in the test with Rattus norvegicus, the outcome was inactive. In addition, the “inhibition (INH)” value is recorded as 39% in test [1] and 23% in test [2].
Regarding `CC(=O)N(C)c1nc(C)c(C)o1`, in the test on Rattus norvegicus, the result was inactive. For the same compound, the “inhibition (INH)” value in test [1] is recorded as 17%.
Turning to `CCCCc1coc(N(CCCC)C(=O)C(C)C)n1`, the outcome with Rattus norvegicus was inactive. Further, the “inhibition (INH)” value in test [1] is 14%.
On to `CCCCN(C(C)=O)c1nc(C)co1`, for which the outcome in the test on Rattus norvegicus was inactive. Also, the “inhibition (INH)” value in test [1] is given as 39%; in test [2], 26%.
In the same order, the values of `C=CCN(C(=O)CCC)c1nc(C)co1` are “inactive”, 31% and 51%.
On to `CCCCN(C(=O)C(CC)CC)c1nc(C)co1`, for which the result in the test on Rattus norvegicus was inactive. The “inhibition (INH)” value in test [1] is given as 55%; in test [2], 29%.
In the case of `CCCCN(C(=O)CC1CCCC1)c1nc(C)co1`, in the test on Rattus norvegicus, the outcome was inactive. Moreover, the “inhibition (INH)” value turned out to be 22% in test [1] and 0% in test [2]. Also, the inhibition at 10 µg/mL in test [3] and in test [4] was 0% throughout.
Regarding `CCCCN(C(=O)C(C)C)c1ncc(CC)o1`, the outcome in the test with Rattus norvegicus was inactive. The “inhibition (INH)” value is given as 35% in test [1] and 52% in test [2].
Consider `CCCCCCN(C(C)=O)c1nc(C)co1`, for which the result with Rattus norvegicus was inactive. Also, the “inhibition (INH)” value in test [1] turned out to be 8%. In addition, the inhibition at 10 µg/mL in test [3] turned out to be 15%; in test [4] it was 13%.
For the compound `CCCCN(C(=O)C(C)C)c1nc(C2CCCCC2)co1`, in the test with Rattus norvegicus, the outcome was inactive. Moreover, the “inhibition (INH)” value in test [1] came out at 0%.
Turning to `CCN(C(=O)C(C)C)c1nc(C)c(C)o1`, the outcome in the test with Rattus norvegicus was inactive. Also, the entries for the “inhibition (INH)” value in test [1] and in test [2] were 21% and 13%, respectively.
Taken in the same sequence, the figures for `CCCCN(C(C)=O)c1nc(C)c(C)o1` were “inactive”, 32% and 13%.
Taken in the same sequence, the figures for `C=CCN(C(=O)C(C)C)c1nc(C)co1` were “inactive”, 23% and 42%.
Take `CCCCN(C(=O)C(C)C)c1ncco1`: the outcome in the test with Rattus norvegicus was inactive. Further, the “inhibition (INH)” value in test [1] is recorded as 44%; in test [2] it was 8%.
In the same order, the values of `CCCC(=O)N(CC(C)CC)c1nc(C)co1` (stereo unspecified) are “inactive”, 33% and 35%.
In the case of `CCCCN(C(=O)C1CCCCC1)c1nc(C)co1`, the result with Rattus norvegicus was inactive. For the same compound, the “inhibition (INH)” value came to 32% in test [1] and 27% in test [2]. Further, the figures for the inhibition at 10 µg/mL in test [3] and in test [4] were 26% and 29%, respectively.
Turning to `CCCCN(C(=O)CCC)c1nc(C)c(C)o1`, in the test with Rattus norvegicus, the outcome was inactive. For the same compound, the “inhibition (INH)” value was 37% in test [1] and 46% in test [2].
With `CN1CCC(=C2c3ccccc3CC(=O)c3sccc32)CC1.O=C(O)/C=C/C(=O)O` [KETOTIFEN FUMARATE], the “inhibition (INH)” value in test [1] came out at 38%; in test [2], 37%.
In the case of `CCCCN(C(=O)C(C)C)c1nc(C)c(C)o1`, in the test on Rattus norvegicus, the result was inactive. In addition, the “inhibition (INH)” value in test [1] is reported as 43%; in test [2], 49%. The figures for the inhibition at 10 µg/mL in test [3] and in test [4] were 43% and 49%, respectively.
`CCCCN(C(=O)C1CCCC1)c1nc(C)co1`: the result with Rattus norvegicus was inactive. For the same compound, the “inhibition (INH)” value in test [1] is reported as 66%; in test [2], 47%. For the same compound, the inhibition at 10 µg/mL in test [3] was determined as 69%; in test [4] it was 0%.
With `Cc1coc(N(C(=O)C(C)C)C(C)C)n1`, the result with Rattus norvegicus was inactive. The “inhibition (INH)” value in test [1] came out at 10%. The inhibition at 10 µg/mL in test [3] and in test [4] was 0% each time.
Turning to `CCCCN(C(=O)C(C)CC)c1nc(C)co1` (stereo in doubt; 39) [listing 1 of 2 here], the “inhibition (INH)” value in test [1] was 79%; in test [2], 30%.
Regarding `CCCC(=O)N(c1nc(C)co1)C1CCCCC1`, the outcome with Rattus norvegicus was inactive. Moreover, the “inhibition (INH)” value in test [1] stood at 29%; in test [2], 37%.
Turning to `CCCCN(C(=O)Cc1ccccc1)c1nc(C)co1`, in the test on Rattus norvegicus, the result was inactive. Also, the “inhibition (INH)” value was determined as 31% in test [1] and 0% in test [2].
Regarding `CCC(C)N(C(=O)C(C)C)c1nc(C)co1` (stereo unspecified), the result in the test on Rattus norvegicus was inactive. The entries for the “inhibition (INH)” value in test [1] and in test [2] were 13% and 3%, respectively.
For `CCCCN(C(=O)C(C)CC)c1nc(C)co1` (racemic) [listing 1 of 2 here], the result in the test on Rattus norvegicus was inactive.
Take `Cc1coc(N(C)C(=O)C(C)C)n1`: the outcome in the test on Rattus norvegicus was inactive. Further, the entries for the “inhibition (INH)” value in test [1] and in test [2] were 25% and 61%, respectively.
For `CCCCN(C(=O)C(C)CC)c1nc(C)co1` (stereo in doubt; 38) [listing 1 of 2 here], the “inhibition (INH)” value in test [1] came out at 63%; in test [2] it was 8%.
`CCCCCCC(=O)N(CCCC)c1nc(C)co1`: in the test on Rattus norvegicus, the outcome was inactive. The “inhibition (INH)” value in test [1] turned out to be 8%.
For `CCCCN(C(=O)C(C)CC)c1nc(C)co1` (stereo in doubt; 38) [listing 2 of 2 here], in the test on Rattus norvegicus, the outcome was inactive.
Consider `CCCCN(C(=O)C(C)C)c1ncc(C2CCCCC2)o1`, for which the result in the test on Rattus norvegicus was inactive. The “inhibition (INH)” value in test [1] amounted to 21%.
Turning to `CCCC(=O)N(c1nc(C)co1)C(C)CC` (stereo unspecified), in the test on Rattus norvegicus, the outcome was inactive. Also, the “inhibition (INH)” value in test [1] amounted to 34%; in test [2], 6%.
As to `CCCCN(C(=O)C1CCCCCC1)c1nc(C)co1`, the outcome in the test on Rattus norvegicus was inactive. Also, the results for the “inhibition (INH)” value in test [1] and in test [2] were 49% and 0%, respectively.
On to `CCCCN(C(=O)C(C)CC)c1nc(C)co1` (stereo in doubt; 39) [listing 2 of 2 here], for which the result with Rattus norvegicus was inactive.
On to `CCCC(=O)N(CC)c1nc(C)co1`, for which the outcome in the test on Rattus norvegicus was inactive. Besides, the “inhibition (INH)” value in test [1] is 13%; in test [2], 30%.
Take `CCCCN(C(=O)C(C)C)c1nc(CC)co1`: the result in the test on Rattus norvegicus was inactive. For the same compound, the “inhibition (INH)” value in test [1] turned out to be 41%; in test [2] it was 20%.
In the case of `CCCCN(C(=O)C(C)CC)c1nc(C)co1` (racemic) [listing 2 of 2 here], the figures for the “inhibition (INH)” value in test [1] and in test [2] were 76% and 54%, respectively. In addition, the inhibition at 10 µg/mL in test [3] was determined as 36%; in test [4], 5%.
With `CCCCCN(C(=O)CC)c1nc(C)co1`, in the test with Rattus norvegicus, the result was inactive. In addition, the “inhibition (INH)” value amounted to 41% in test [1] and 16% in test [2].
In the same order, the values of `CCC(C)CN(C(=O)C(C)C)c1nc(C)co1` (stereo unspecified) are “inactive”, 37% and 29%.
As for `CCCCCCN(C(=O)C(C)C)c1nc(C)co1`, the outcome with Rattus norvegicus was inactive. The “inhibition (INH)” value is on record as 42% in test [1] and 18% in test [2].
Consider `CC(=O)N(C)c1nc(C)co1`, for which the outcome in the test with Rattus norvegicus was inactive. The “inhibition (INH)” value in test [1] was 9%; in test [2], 0%.
